Screening results: PubChem, Sanford-Burnham Center for Chemical Genomics
The list is not random: actives were taken first. Their share in the collection is about 2%.
CSN inh: inhibitors of CSN-mediated cullin deneddylation, primary screen, biochemical, fluorescence polarization, uHTS | AID 651999, 2013 | 360,000 tested, 0.38% active | Purified CSN, SCF-Nedd8-OG deneddylation | COP9 signalosome complex subunit 5 (Homo sapiens), Q92905 | inhibition, % at 12.5 µM;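 active means pattern-corrected inhibition above about 35%, with an unprinted fluorescence ratio check between 0.5 and 1.5, limit read from the data, passing the limit was not always enough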;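 further: 0% = enzyme with substrate and 100% = substrate without enzyme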
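Assay system: HEK293T-derived human Csn5 enzyme; quantity: 0.24 nM enzyme; medium: Tris/NaCl/DTT buffer, pH 7.5; also added: substrate SCFSkp2-Nedd8OG, 10 nM; doses: 12.5 µM compound; schedule: 90 min reaction at room temperature; signal: FP; read-out: % inhibition of substrate cleavage by Csn5; benchmarks: substrate-only high control, full reaction low control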
LMPTP inh: LMPTP phosphatase inhibitors, primary screen, biochemical, fluorescence intensity, uHTS. Low molecular weight phosphotyrosine protein phosphatase (Homo sapiens), P24666. recombinant LMPTP-A, OMFP fluorogenic substrate. inhibition, % at 20 µM. 360,000 tested, 0.22% active;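 active means compounds that cut the enzyme signal by at least half of the control window in the single-dose screen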;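 further: plate controls were DMSO wells with enzyme plus substrate for no effect and substrate without enzyme for full effect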
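Test system: LMPTP-A, protein tyrosine phosphatase of low molecular weight; Input: 0.625 nM enzyme; Incubation: 50 min dark incubation at room temperature; Signal: endpoint fluorescence intensity from OMFP dephosphorylation; Read-out basis: % inhibition versus control wells.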
Scp1 inh: Scp-1 phosphatase inhibitors, primary screen, biochemical, colorimetric, uHTS; Carboxy-terminal domain RNA polymerase II polypeptide A small phosphatase 1 (Homo …; Recombinant Scp1, phosphopeptide, malachite green phosphate absorbance; inhibition, % at 20 µM; 340,000 tested, 0.88% active;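 active means inhibition above about 50% at 20 µM, limit read from the data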;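 further: plate controls were DMSO wells with enzyme for no effect and wells lacking enzyme for full effect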
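System: SCP-1 catalytic domain; Reagent: Phospho 17-mer peptide substrate; Doses: one concentration, 20 µM, with 1.0% DMSO; Incubation: 45 min room-temperature reaction, 5 min colour, 30 min stabiliser; Signal: Phosphate-binding colour reagent, absorbance read at 630 nm.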
STEP block: STEP phosphatase inhibitors, primary screen, biochemical, fluorescence intensity, uHTS | Tyrosine-protein phosphatase non-receptor type 5 (Homo sapiens), P54829 | recombinant STEP, OMFP fluorogenic substrate | inhibition, % at 20 µM | 360,000 tested, 0.25% active | AID 588621, 2011;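 active means inhibition at 20 µM, scaled per plate between control wells, above about 37%, limit read from the data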;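 further: 0% = DMSO with enzyme and substrate and 100% = substrate only without enzyme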
Target sequence (P54829 whole entry, looked up): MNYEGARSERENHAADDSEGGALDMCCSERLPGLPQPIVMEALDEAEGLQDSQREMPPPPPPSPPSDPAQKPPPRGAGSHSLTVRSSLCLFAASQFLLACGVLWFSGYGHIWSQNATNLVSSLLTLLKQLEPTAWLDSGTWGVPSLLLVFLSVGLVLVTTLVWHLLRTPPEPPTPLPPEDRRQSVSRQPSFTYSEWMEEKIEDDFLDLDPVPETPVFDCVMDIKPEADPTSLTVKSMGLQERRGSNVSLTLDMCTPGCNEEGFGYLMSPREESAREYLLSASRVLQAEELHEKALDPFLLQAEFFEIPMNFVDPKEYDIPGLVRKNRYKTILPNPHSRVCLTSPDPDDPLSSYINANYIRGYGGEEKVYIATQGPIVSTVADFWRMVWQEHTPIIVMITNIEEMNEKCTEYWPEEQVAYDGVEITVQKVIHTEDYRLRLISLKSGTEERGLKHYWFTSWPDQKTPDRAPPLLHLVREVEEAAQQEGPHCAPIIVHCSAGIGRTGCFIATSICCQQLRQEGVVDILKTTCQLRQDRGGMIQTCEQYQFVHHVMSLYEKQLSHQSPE
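System: STEP (striatal-enriched tyrosine phosphatase) enzyme, cell-free; medium: Bis-Tris pH 6.0 buffer with DTT, detergent; dosing: 20 µM, 1% DMSO; times: reaction 20 min, ambient temperature; detection: fluorescence, 480/540 nm; read-out basis: normalized % inhibition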
DNMT1 inh: human DNMT1 methyltransferase inhibitors, primary screen, biochemical, molecular beacon, fluorescence, HinP1I cleavage, uHTS | DNA (cytosine-5)-methyltransferase 1 (Homo sapiens), P26358 | inhibition (reported as % activation of signal), % at 10 µM | 360,000 tested, 0.83% active | AID 588458, 2011; in the data active means inhibition above about 50%
SUMO1-SIM PPI: modulators of SUMO1 protein-protein interactions, primary screen, biochemical, uHTS; Small ubiquitin-related modifier 1 (Homo sapiens), P63165; SUMO1 binding to a labelled peptide, TR-FRET, 1 h; inhibition, % at 20 µM; 360,000 tested, 0.33% active; in the data active means inhibition above about 37%
Target sequence (P63165 whole entry, looked up): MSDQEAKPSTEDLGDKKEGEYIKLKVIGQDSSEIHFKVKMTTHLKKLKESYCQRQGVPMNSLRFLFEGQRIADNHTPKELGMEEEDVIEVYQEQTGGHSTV
Scp-1 conf: Scp-1 phosphatase inhibitors, retest, confirmation, biochemical, colorimetric, single concentration. inhibition, % at 20 µM. 2,500 tested, 61% active. AID 540281, 2011. shares compounds with Scp1 inh. recombinant SCP-1 catalytic domain, phosphate release, malachite green absorbance;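 further: plate controls were DMSO with enzyme for no effect and buffer wells lacking enzyme for full effect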
MG interference: colorimetric readout interference by compounds, confirmation, artefact control for Scp-1 inhibitor project, biochemical, single concentration. 2,500 tested, under 10 active. apparent inhibition (interference), % at 20 µM. shares compounds with Scp1 inh. Colorimetric interference counterscreen, malachite green absorbance 630 nm. AID 540313, 2011;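 further: compounds added after enzyme reaction finished so only phosphate colour detection is probed; plate controls were DMSO wells with completed Scp-1 reaction for no effect and substrate wells lacking enzyme for full effect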
Scp-1 Tm shift: Scp-1 binding by thermal shift, confirmation, orthogonal assay for Scp-1 inhibitor project, biophysical, differential scanning fluorimetry | 1,500 tested, 25% active | Recombinant SCP1, Sypro Orange thermal shift Tm | shares compounds with Scp1 inh | thermal shift relative to vanadate control, % at 40 µM;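 active means substances whose mean melting-temperature shift, as a percentage of the reference inhibitor's shift, reaches about 5.3%, limit read from the data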;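 further: 0% = Tm of DMSO wells and 100% = Tm with sodium orthovanadate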
DNMT1 inh conf: DNMT1 methyltransferase inhibitor retest, confirmation, biochemical, molecular beacon, fluorescence, single concentration | DNMT1 molecular beacon HinP1I cleavage | inhibition, % at 10 µM | 2,300 tested, 8% active | shares compounds with DNMT1 inh;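 active means average inhibition of at least 30% in the single-concentration confirmation test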
Beacon interf: counter-screen for DNMT1 inhibitors: spectral interference | DNMT1 molecular beacon spectral interference counterscreen, fluorescence 485/520 | shares compounds with DNMT1 inh | activation (fluorescence interference), % at 10 µM | 2,300 tested, 1% active | AID 602387;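 active means activation of at least 30% at 10 µM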;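 further: DNMT1 catalytic domain with a HinP1I cleavage step and a FAM/dabcyl DNA beacon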
An asterisk follows results filed as active; x = no result shown.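 How the source made its calls, unless noted: active means inhibition of at least 30% at 20 µM; inactive means the rest.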

SMILES	CSN inh	LMPTP inh	Scp1 inh	STEP block	DNMT1 inh	SUMO1-SIM PPI	Scp-1 conf	MG interference	Scp-1 Tm shift	DNMT1 inh conf	Beacon interf
NC(=O)Cc1ccc(C(=O)CSc2nnc(-c3ccncc3)n2C2CC2)s1	33.6	56.6*	78.7*	-0.4	77.8*	15.5	81.9*	4.8	7.0*	7.6	-1.1
COc1cc(NC(=O)c2ccccc2)c(OC)cc1NC(=O)Cc1cccs1	3.9	23.7	71.4*	2.2	72.6*	6.5	65.7*	-15.9	8.0*	3.8	-7.0
Cn1cnnc1SCC(=O)Nc1sc2c(c1C(N)=O)CCC2	49.7*	45.4	64.8*	6.5	85.0*	43.1*	73.3*	-6.5	12.8*	17.4	2.6
CCOc1cccc(C(=O)Nc2ccc(N3CCN(S(C)(=O)=O)CC3)cc2)c1	1.9	1.7	5.2	-3.1	13.5	0.0	x	x	x	x	x
Cc1nc(C)c(C(=O)OCC(=O)Nc2cccc(C)c2C)s1	1.4	-0.8	-8.2	1.2	-1.1	0.9	x	x	x	x	x
O=C(N/N=C/c1cc([N+](=O)[O-])ccc1O)c1ccc(COc2ccc3c(c2)CCC3)o1	2.4	68.7*	80.8*	90.3*	72.0*	0.4	x	x	x	20.8	-0.3
O=C(CCc1ccccc1)Nc1ccc(N2CCCCC2)cc1	5.9	-0.9	-4.8	1.9	-8.0	-1.9	x	x	x	x	x
Cc1ccc([N+](=O)[O-])cc1NC(=O)Cc1cccs1	6.3	26.0	66.6*	0.3	80.7*	-11.9	60.5*	-21.9	5.9*	8.0	2.0
O=C(Cc1cccc(NC(=O)C2CCCN(C(=O)C3CCCCC3)C2)c1)Nc1cccc(C(=O)N2CCOCC2)c1 (stereo not drawn)	0.6	-1.6	-0.1	-1.0	8.9	0.9	x	x	x	x	x
C=C(C)CN(CC)c1nc(N)c2c(N)nc3c(c2c1C#N)CC(=O)N3C12CC3CC(CC(C3)C1)C2	18.9	9.7	7.6	12.8	-19.2	17.3	x	x	x	x	x
O=C(Nc1ccc(S(=O)(=O)Nc2nccs2)cc1)c1nn(-c2ccc(F)cc2)ccc1=O	2.8	56.4*	93.4*	6.9	58.7*	4.6	59.0*	-22.2	3.7	10.2	-3.9
COCCNC(=O)COc1ccc(C)cc1C(=O)c1cc(C#N)c(=O)n(C2CC2)c1	-2.2	-1.3	-4.4	-1.9	5.5	1.3	x	x	x	x	x
CCCc1nc2sc3ccccc3c(=O)c2c(=O)n1Cc1ccco1	12.7	21.7	68.1*	11.1	75.6*	8.5	54.1*	-3.8	-9.9	0.7	-0.8
CC1CCC2(CC1)NC(=O)N(CC(=O)Nc1sc3c(c1C(N)=O)CCC3)C2=O (stereo not drawn)	27.4	6.1	85.9*	20.7	70.2*	18.2	65.4*	-10.6	12.2*	4.9	-0.7
O=C(Cc1cccs1)Nc1ccc(S(=O)(=O)N2CCCCC2)cc1	0.1	17.6	89.4*	3.7	57.4*	2.4	64.2*	-19.7	6.6*	8.1	4.1
O=C(O)/C(=C/c1ccco1)NC(=O)c1ccccc1	-0.9	-1.1	74.9*	5.0	66.8*	3.7	41.5*	-21.6	-15.2	2.0	2.9
COc1cc(NC(=O)COC(=O)c2ccc(S(=O)(=O)N3CC(C)CC(C)C3)cc2)c(C)cc1[N+](=O)[O-] (stereo not drawn)	1.7	1.4	66.9*	2.1	55.8*	10.4	34.8*	-10.4	0.6	0.0	-0.6
O=C(Nc1ccccc1)C1CCCN1C(=O)NCc1ccccc1 (stereo not drawn)	2.2	1.1	-6.5	-3.6	0.6	3.8	x	x	x	x	x
O=C(/C=C/c1ccc(Cl)c([N+](=O)[O-])c1)Nc1ccc(N2CCCC2)cc1	31.8	10.7	88.1*	8.5	87.6*	-1.9	77.3*	-14.0	6.0*	2.0	-1.2
COc1ccc(-c2cc(C#N)nc(N3CCN(C)CC3)n2)cc1	1.4	0.0	-5.1	-0.8	2.5	-12.1	x	x	x	x	x
COc1ccc(CNC(=O)CN2C(=O)NC3(CCCc4sccc43)C2=O)cc1OC (stereo not drawn)	-0.6	-1.6	-8.1	-1.2	2.8	-0.8	x	x	x	x	x
O=C(CN1C(=O)/C(=C\c2ccco2)SC1=S)Nc1ccc(O)cc1C(=O)O	69.6*	43.9	56.6*	79.5*	90.1*	87.0*	x	x	x	13.5	0.8
Cc1ccc2cc(C#N)c(SCC(=O)NNC(=O)Cc3ccccc3)nc2c1	-3.2	-0.1	0.0	-1.2	44.9	-4.5	x	x	x	-1.2	-5.2
CCOC(=O)C1CCN(c2nc(C)cc(C)c2C#N)CC1	6.2	0.9	-4.0	3.3	0.2	2.3	x	x	x	x	x
COc1ccc(NC(=O)NC2(C(=O)N3CCN4CCCC4C3)CCCCC2)cc1 (stereo not drawn)	5.2	-0.8	-7.2	-0.6	-0.5	2.2	x	x	x	x	x
COc1cc(OC)c(NC(=O)c2sc3ncn(CC(=O)N4CCN(c5ccccn5)CC4)c(=O)c3c2C)cc1Cl	-2.8	26.0	-2.0	4.2	-6.2	-8.5	x	x	x	x	x
O=C(O)c1cc(-c2ccco2)nc2cc3ccccc3cc12	31.5	1.1	91.1*	31.1	75.6*	38.2*	33.9*	-15.3	3.6	1.8	4.8
